DENV2 CPE: inhibitors of DENV2 cytopathic effect, primary screen, cell-based, plate reader, single concentration; DENV2-infected cells, cytopathic effect rescue; CPE inhibition, % at 9.99 µM; hit rate 1.7% among 350,000; AID 651640, 2012; in the data active = CPE inhibition above about 20%, passing the limit was not always enough; inconclusive = no clear call, values can overlap the other calls; tested in BHK-21 cells
ERAP1 HTS inh: human ERAP1 aminopeptidase inhibitors, primary screen, biochemical, single point, plate reader; recombinant ERAP1, Leu-AMC fluorescence, 60 min; inhibition, % at 10.7 µM; hit rate 0.15% among 340,000;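 active = mean replicate inhibition of at least 30%, or all replicates individually reaching that 30% level; inactive = mean below 30% and not every replicate reaching it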
CFTR F508del cor: F508del CFTR correction, initial screen, CFBE line, single point. CFBE cells, YFP halide quenching; stimulated with forskolin plus potentiator P3; % fluorescence drop versus neutral controls. activity (quench increase), % at 7.58 µM. hit rate 0.36% among 350,000;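 active = mean added fluorescence quench of at least 8% versus neutral control, with both replicates also reaching 8%; inconclusive = only one of the mean or replicate conditions met; inactive = mean below 8% and not both replicates reaching 8%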;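 also: cells transiently co-express mutant CFTR-F508del with the halide-sensitive YFP; corrector assay measuring rescue of mutant channel to the surface after 24 h compound exposure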
E-sel inducer: E-selectin induction in HUVECs, primary screen, imaging, HUVEC, immunofluorescence imaging, single point | activation, % at 7.58 µM | normalized: neutral wells 0, TNF-alpha wells 100 | AID 686992, 2013 | hit rate 0.37% among 260,000;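 active = mean E-selectin-positive cell signal at least 10% of the positive control, reached in at least 60% of replicates, without over 20% cell loss; inconclusive = no rule given, readout overlaps actives, possibly toxicity-flagged; inactive = the rest, including those meeting only one limit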
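Assay system: HUVEC, human umbilical vein endothelial cells / Amount: 3,000 HUVEC/well / Controls: TNF-alpha positive control, DMSO neutral control / Compound dosing: single concentration / Medium: EGM-2 over gelatin coat / Evaluation: percent E-selectin-positive cells / Signal: immunofluorescence imaging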
FGF22 binding: binders of human FGF22 protein, primary screen, FGF22 synaptogenesis inhibitor project, biophysical, thermal shift, single point; hit rate 1.5% among 340,000; recombinant FGF22 thermal shift, SYPRO orange fluorescence; percent of sucrose octasulfate shift, DMSO zero; activity (Tm shift, normalised), % at 9.99 µM; Fibroblast growth factor 22 (Homo sapiens), Q9HCT0;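 active = mean Tm shift, scaled 0 neutral to 100 positive control, at about 1.3% or above, every replicate too, limit read from the data; inconclusive = no clear call, values can overlap the other calls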
Target sequence (Q9HCT0 whole entry, looked up): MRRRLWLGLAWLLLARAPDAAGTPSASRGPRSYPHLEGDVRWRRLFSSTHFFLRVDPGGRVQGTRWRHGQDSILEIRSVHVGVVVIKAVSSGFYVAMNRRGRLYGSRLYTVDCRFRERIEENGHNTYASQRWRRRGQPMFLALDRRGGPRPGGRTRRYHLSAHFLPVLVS
Hits are given with their value; – = inactive; ? = inconclusive; · = no result given; ! = not confirmed by another sample. A selection: hits, their analogues and other compounds. The true share with any hit is near 3.7%.

SMILES | DENV2 CPE | ERAP1 HTS inh | CFTR F508del cor | E-sel inducer | FGF22 binding
O=C(C[C@@H]1CC[C@H]2[C@@H](COC[C@@H](O)CN2C(=O)c2cccnc2)O1)NCc1ccc(-c2ccccc2)cc1 | 26.7 | – | – | – | –
O=C1CCCCCN1C(=O)c1ccccc1 | – | – | – | – | 42.9
CCC(=O)N1[C@H](CO)[C@@H](c2ccccc2)[C@H]1CN(C(C)C)S(C)(=O)=O | – | – | – | – | –
Cc1cc(C(=O)CSc2ncnc3ccccc23)c(C)n1C1CC1 | 28 | – | – | · | –
O=C(COC(=O)c1ccc2ncsc2c1)NCc1ccc(Cl)cc1 | – | – | – | · | –
C[C@@H]1CCCCO[C@H](CN(C)S(=O)(=O)c2cn(C)cn2)[C@@H](C)CN([C@H](C)CO)C(=O)c2cc(NS(=O)(=O)c3cn(C)cn3)ccc2O1 | – | – | – | – | –
CCOc1ccc(NC(=O)c2ccccc2NC(=O)CNC2CCCC(C)C2C)cc1 (stereo not drawn) | – | – | 11 | – | –
CC(C)(C)[C@H]1C=C(C(=O)N2CCCC2)O[C@@H](OCc2ccc(CO)cc2)C1 | – | – | – | · | –
C[C@@H](NC(=O)C[C@H]1CC[C@@H]2[C@H](COC[C@@H](O)CN2C(=O)Nc2cccc(F)c2)O1)c1ccccc1 | – | – | – | – | –
C[C@@H]1CN([C@H](C)CO)C(=O)c2cccc(NS(=O)(=O)c3ccc(F)cc3)c2O[C@@H]1CN(C)S(=O)(=O)c1cccs1 | – | – | – | 35.6 | –
O=S(=O)(Nc1ccc(S(=O)(=O)N2CCCCCC2)cc1)c1cccs1 | – | – | · | · | –
CCCCCc1ccc(-c2nnc(N)s2)cc1 | · | – | – | – | 43
O=C(CSc1nc(=O)n2ccccc2n1)N1CCCc2ccccc21 | 68 | – | – | 32 | –
CCC(=O)N1CC(=O)N2[C@H](CO)[C@H](c3ccc(C#CCC(C)C)cc3)[C@H]2C1 | – | – | – | – | –
OC[C@@H]1[C@@H](c2ccccc2)C2(CN(Cc3nccs3)C2)N1Cc1ccccc1 | 20 | – | – | – | –
Cc1ccc(/C=N/NC(=O)c2ccc(-n3cnnn3)cc2)cc1 | 32.4 | – | – | – | –
C[C@H]1CN([C@@H](C)CO)S(=O)(=O)c2ccc(C#Cc3ccc(F)cc3)cc2O[C@H]1CN(C)C(=O)NC1CCCCC1 | – | – | 10 | – | –
COc1cc(-c2cnc3c(NC=O)cc(-c4ccc(C)cc4)cn23)cc(OC)c1OC | 95 | – | – | – | –
CCOC(=O)c1ccc(NC(=O)C2=C(C)Nc3nc(CCCO)nn3C2c2cccc(C)c2)cc1 (stereo not drawn) | 73 | – | – | · | –
Cc1[nH]c2ccccc2c1C(=O)CSC(=S)N1CCN(C)CC1 | 55.3 | – | – | – | –
CCN(CC)CCCNc1nc2ccccc2c2nc(-c3ccncc3)nn12 | – | – | 15 | – | –
COc1cccc(C(=O)NCC(=O)NNc2ncnc(N)c2[N+](=O)[O-])c1 | – | – | – | · | 43
COc1cccc(-c2cnc3c(c2)C(=O)N([C@@H](C)CO)C[C@H](C)[C@@H](CN(C)C(C)=O)O3)c1 | – | – | – | – | –
O=C(C[C@@H]1CC[C@@H](NC(=O)NC2CCCCC2)[C@@H](CO)O1)NCc1ccc(F)cc1 | 39.3 | – | – | – | –
C[C@H](CO)N1C[C@H](C)[C@@H](CN(C)S(=O)(=O)c2ccc(F)cc2)OCCCC[C@H](C)Oc2ccc(NS(C)(=O)=O)cc2C1=O | 26.7 | – | – | – | –
SMILES | DENV2 CPE | ERAP1 HTS inh | CFTR F508del cor | E-sel inducer | FGF22 binding
Cc1noc(C)c1COc1ccc(C(=O)OCC(=O)NCCN2C(=O)CSC2=O)cc1 | · | – | – | – | 44
CC(=O)N(C)C[C@@H]1Oc2cc(C#Cc3ccc(F)cc3)ccc2S(=O)(=O)N([C@@H](C)CO)C[C@@H]1C | – | – | – | – | –
CSc1cccc(NC(=O)CCNC(=O)c2ccco2)c1 | – | – | – | – | 43.2
CCCC#Cc1cnc2c(c1)C(=O)N([C@@H](C)CO)C[C@H](C)[C@@H](CN(C)C(=O)Nc1cccc(F)c1)O2 | – | – | – | – | –
O=C(NCc1cc(C(F)(F)F)cc(C(F)(F)F)c1)C1CC(c2ccc(C(F)(F)F)cc2)=NO1 (stereo not drawn) | – | – | – | – | 41.2
CCC(=O)N(C)C[C@@H]1Oc2cc(C#CC3(O)CCCC3)ccc2S(=O)(=O)N([C@@H](C)CO)C[C@H]1C | – | – | – | – | –
C[C@H]1CN([C@@H](C)CO)C(=O)Cc2cc(NC(=O)CCCCCC(=O)Nc3ccccc3N)ccc2O[C@H]1CN(C)C(=O)Nc1cccc2ccccc12 | 27.6 | · | – | – | –
Cc1ccc(OCc2ccc(-c3ccccc3)cc2)c([N+](=O)[O-])n1 | 36 | – | – | · | –
O=C(Nc1ccccc1F)N[C@H]1C=C[C@@H](CC(=O)N2CCCCC2)O[C@@H]1CO | – | – | – | – | –
COc1ccc(S(=O)(=O)Nc2ccc3c(c2)C(=O)N([C@@H](C)CO)C[C@H](C)[C@H](CN(C)S(=O)(=O)c2ccc(OC)cc2)OCCCC[C@H](C)O3)cc1 | – | · | – | – | 15.3
O=C([C@H]1[C@H](CO)[C@H]2Cn3c(cccc3=O)[C@@H]1N2Cc1cccc(Cl)c1)N1CCCCC1 | 34 | – | – | – | –
C[C@@H]1CCCCO[C@H](CN(C)C(=O)Cc2ccccc2)[C@@H](C)CN([C@@H](C)CO)C(=O)c2cc(NC(=O)CCCN(C)C)ccc2O1 | – | – | – | – | –
Cc1ccc(-c2cccc(-c3cc(=O)oc4ccc(C(C)(C)C)cc34)c2)cc1 | – | · | 8.7 | · | –
COc1cccc(NC(=O)C(c2ccccc2)N2CCCC2)c1 (stereo not drawn) | – | – | – | · | 43
C[C@H]1CN([C@@H](C)CO)C(=O)c2cc(NC(=O)CCCCCC(=O)Nc3ccccc3N)ccc2O[C@H]1CN(C)Cc1ccncc1 | – | – | – | · | –
CC(=O)Nc1cccc(NC(=O)Nc2ccc(F)cc2F)c1 | – | – | – | – | –
CCOC(=O)c1[nH]c(C)c(/C(O)=C2\C(=O)C(=O)N(CCCN3CCOCC3)C2c2cccs2)c1C (stereo not drawn) | – | · | 15 | · | –

Source: PubChem BioAssay (Broad Institute)
